Assay outcomes from PubChem BioAssay.
Compounds with a hit are over-represented: about 1.7% of the library has one in this group of screens.
MEX-5 binding – MEX-5 zinc finger RNA-binding disruptors – biochemical, C. elegans, fluorescence polarization, MLPCN library, primary screen; Zinc finger protein mex-5 (Caenorhabditis elegans), Q9XUB2; MEX-5/FITC-TCR2 RNA binding; stronger effect = lower value; activity score (negative = inhibition of binding), % at 10 µM; hit rate 0.38% among 300,000;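 active = inhibition past about -25% in most replicates, and total fluorescence under double the plate's negative control median, limit read from the data; inconclusive = replicates evenly split on the limit, or fluorescence at least double controls; inactive = too little inhibition in most replicates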
Target sequence (Q9XUB2 whole entry, looked up): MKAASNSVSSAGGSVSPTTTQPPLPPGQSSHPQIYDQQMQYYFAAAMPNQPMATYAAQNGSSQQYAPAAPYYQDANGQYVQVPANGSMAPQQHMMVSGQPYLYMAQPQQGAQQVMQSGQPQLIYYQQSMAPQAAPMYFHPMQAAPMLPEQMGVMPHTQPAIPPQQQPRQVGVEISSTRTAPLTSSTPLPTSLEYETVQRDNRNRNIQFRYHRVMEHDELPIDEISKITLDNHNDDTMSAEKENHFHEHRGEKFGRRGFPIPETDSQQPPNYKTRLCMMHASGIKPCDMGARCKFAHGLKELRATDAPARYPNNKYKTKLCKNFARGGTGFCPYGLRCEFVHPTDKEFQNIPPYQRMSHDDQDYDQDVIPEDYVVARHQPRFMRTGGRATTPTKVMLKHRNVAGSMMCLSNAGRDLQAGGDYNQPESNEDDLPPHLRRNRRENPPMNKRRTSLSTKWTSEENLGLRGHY
ZTA counter – counter-screen for EBNA-1 inhibitors: inhibitors of Epstein-Barr virus ZTA; ZTA-DNA binding, fluorescence polarization; P03206; inhibition, % at 11 µM; hit rate 0.15% among 320,000; in the data active = inhibition above about 33%
Target sequence (P03206 whole entry, looked up): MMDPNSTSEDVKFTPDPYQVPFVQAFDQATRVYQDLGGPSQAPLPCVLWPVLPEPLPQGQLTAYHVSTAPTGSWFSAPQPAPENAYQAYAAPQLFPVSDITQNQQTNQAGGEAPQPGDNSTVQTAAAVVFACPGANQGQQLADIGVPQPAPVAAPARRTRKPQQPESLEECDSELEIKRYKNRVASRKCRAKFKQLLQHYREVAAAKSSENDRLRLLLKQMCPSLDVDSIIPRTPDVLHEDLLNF
HCV NS3 hel inh – inhibitors of HCV NS3 helicase, primary screen, biochemical, Cy5 molecular beacon fluorescence | Hepatitis C virus NS3 helicase | NS3 helicase DNA unwinding | inhibition, % at 10.9 µM | hit rate 0.56% among 290,000 | AID 1800, 2009;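 active = inhibition above the mean of all tested compounds plus 3 SD, set per campaign, cut at about 35% in these data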
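Assay system – hepatitis C virus NS3 helicase domain fragment enzyme · Buffer or medium – MOPS pH 6.5, MgCl2, DTT, Tween20, BSA · Reagent – Cy5/quencher beacon DNA duplex and ATP to start · Compound – single 10.9 µM dose · Timing – 1 h at 25 °C · Technique – Cy5 beacon fluorescence read at start and 1 h · Measure – % inhibition of unwinding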
EBV gp42 inh – Epstein-Barr virus gp42 inhibitors, primary screen, biochemical, uHTS, fluorescence polarization; Glycoprotein 42 (Epstein-Barr virus (strain AG876)), Q1HVG2; hit rate 0.42% among 220,000; Fluorescence polarization binding assay, mP read-out; inhibition, % (tested at 21.74 µM); in the data active = inhibition above about 50%
EBNA-1 inhibitor – EBNA-1 DNA-binding inhibitors, primary screen, biochemical, fluorescence polarization; inhibition, % at 14.8 µM; hit rate 0.34% among 300,000; in the data active = inhibition above about 28%
core dimer inh – inhibitors of HCV core protein dimerization, primary screen, biochemical, TR-FRET, high-throughput. hit rate 0.33% among 300,000. TR-FRET GST/Flag-core106 dimerization, 1536-well. AID 1899, 2009. inhibition, % at 5 µM;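 active = inhibition above the mean of all tested compounds plus 3 SD, set per screening campaign, cut at about 45% in these data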
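System – GST-tagged and Flag-tagged HCV core protein residues 1-106 · Repeats – one well for each compound · Technique – TR-FRET 671 and 617 nm emission · Doses – one concentration, 5 µM, in 0.5% DMSO · Times – 4 h, 22.5 °C incubation · Also added – Eu donor and XL665 acceptor anti-tag antibodies · Measure – percent inhibition of core106 dimerization signal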
Large screens that a line does not name were inactive.

CC(C)c1cc(C(C)C)c(S(=O)(=O)N2c3ccccc3[C@@]3(Br)C[C@H]4C(=O)N[C@@H](Cc5ccccc5)C(=O)N4[C@@H]23)c(C(C)C)c1	core dimer inh 46 (no result: HCV NS3 hel inh, EBV gp42 inh)
Cc1ccc([N+](=O)[O-])cc1NC(=O)C1CCCC1	none (no result: EBV gp42 inh)
C/C=C/COC(=O)c1[nH]c2c(c1C)C(=O)CC(c1ccc(N(C)C)cc1)C2 (stereo unspecified)	none
NC(=O)c1cc(S(=O)(=O)NCCCc2ccccc2)cs1	none (no result: EBV gp42 inh)
O=C(O)COc1ccc(/C=C/c2nc(-c3ccccc3O)n[nH]2)cc1	MEX-5 binding -101 (no result: EBV gp42 inh)
CCN(CC)CCN1C(=O)c2cccc3cc(N)cc(c23)C1=O	MEX-5 binding -68.6, EBV gp42 inh 101.2
O=C(O)c1c2c(nc3ccccc13)/C(=C/c1ccc(O)cc1)CC2	MEX-5 binding -30
Cc1cccc2c(N=Nc3ccc(S(=O)(=O)Nc4ccc(Cl)cc4)cc3[N+](=O)[O-])c(O)[nH]c12	core dimer inh 49
CC1Cc2ccccc2N1Cc1cc(=O)n2ccsc2n1 (stereo unspecified)	core dimer inh 68.0 (no result: MEX-5 binding)
CC(NC(=O)C1CCN(S(=O)(=O)c2cc([N+](=O)[O-])ccc2Cl)CC1)c1ccccc1 (stereo unspecified)	none
O=C1Nc2ccccc2SC(c2ccccc2)C1O (stereo unspecified)	EBV gp42 inh 66.6, core dimer inh 83.0
CC/C(=N/Nc1cccc(C)c1)c1cnnc(SC)n1	MEX-5 binding -33
Oc1ccc(-c2cn3c(n2)SCC3)cc1O	MEX-5 binding -39.8
O=S(=O)(O)c1cc(O)c2c(O)c(N=Nc3cc(Cl)ccc3O)c(S(=O)(=O)O)cc2c1	MEX-5 binding -46.0 (no result: EBV gp42 inh)
O=C(NC(=S)N1CCCCCC1)c1ccc(Cl)cc1Cl	none
COc1cccc(N=Cc2c(O)n(-c3cccc(C)n3)c(=O)c3ccccc23)c1	none
CCOc1ccc(N=C2NC(=O)S/C2=C\c2ccc(Cl)cc2)cc1	none
COc1cc(/C=C2\SC(=O)N(c3ccc(Cl)cc3)C2=O)cc([N+](=O)[O-])c1O	EBV gp42 inh 100 (no result: MEX-5 binding, ZTA counter, EBNA-1 inhibitor, core dimer inh)
CCN(CC)C(=O)Cn1c(=O)c2ccccc2n2c(=S)sc(-c3cccc(C)c3)c12	MEX-5 binding -67
Cc1nn(CC(=O)Nc2ccc(C(=O)N3CCCC3)cc2)c(=O)c2ccccc12	none
O=C1N[C@@H](Cc2ccccc2)C(=O)N2[C@H]1C[C@]1([C@]34C[C@H]5C(=O)N[C@@H](Cc6ccccc6)C(=O)N5[C@H]3N(S(=O)(=O)c3ccccc3)c3ccccc34)c3ccccc3N(S(=O)(=O)c3ccccc3)[C@H]21	core dimer inh 60 (no result: HCV NS3 hel inh, EBV gp42 inh)
Cc1ccc2nc(NC(=O)C3CCN(S(=O)(=O)c4cc([N+](=O)[O-])ccc4Cl)CC3)sc2c1	core dimer inh 66
COc1cc(/C=N/Nc2nc(=O)[nH]nc2C)cc([N+](=O)[O-])c1O	MEX-5 binding -79
CC1CC(C)CN(S(=O)(=O)c2ccc3c(c2)CC(=O)N3)C1 (stereo unspecified)	none (no result: MEX-5 binding, HCV NS3 hel inh, EBV gp42 inh, EBNA-1 inhibitor, core dimer inh)
Cc1cc(SCc2cccc([N+](=O)[O-])c2)nc(=O)[nH]1	none (no result: EBV gp42 inh)
CCc1cccc2c1NC(=O)[C@]21[C@@H]2C(=O)N(Cc3ccccc3)C(=O)[C@@H]2[C@@H]2CCCN21	core dimer inh 55
CCCCC1=CC2=CC(=O)C(C)(OC(=O)c3ccc(Cl)nc3)C(=O)C2=CO1 (stereo unspecified)	MEX-5 binding -29 (no result: HCV NS3 hel inh, EBV gp42 inh)
Cc1cc(C(=O)Nc2sc(C)c(C)c2C#N)no1	none
COC(=O)CCC(=O)OC1(C)C(=O)C=C2C=C(C3CC3)OC=C2C1=O (stereo unspecified)	MEX-5 binding -42 (no result: HCV NS3 hel inh, EBV gp42 inh)
O=C(CSc1nc2ccccc2c(=O)n1-c1ccccc1Cl)NC1CCS(=O)(=O)C1 (stereo unspecified)	none (no result: MEX-5 binding, HCV NS3 hel inh, EBV gp42 inh, EBNA-1 inhibitor, core dimer inh)
COCCCn1c(N)c(-c2nc3ccccc3n2C)c2nc3ccccc3nc21	MEX-5 binding -34
C=CCOC(=O)C1=C(C)NC(SCC(=O)Nc2nccs2)=C(C#N)C1c1ccc(Cl)cc1 (stereo unspecified)	none
CC(C)Cc1ccccc1O	none (no result: EBV gp42 inh)
O=C(Nc1ccc(Cc2nc3ccccc3s2)cc1)c1ccncc1	none (no result: EBV gp42 inh)
NC(=O)c1cc[n+](CC2=C(C(=O)O)N3C(=O)[C@@H](NC(=O)C(c4ccccc4)S(=O)(=O)[O-])[C@H]3SC2)cc1 (stereo partly specified)	ZTA counter 35
CC1(OC(=O)CCc2ccccc2)C(=O)C=C2C=C(C3CC3)OC=C2C1=O (stereo unspecified)	none (no result: HCV NS3 hel inh, EBV gp42 inh)
CC(=O)Nc1ccccc1-c1nnn(CC(=O)Nc2ccc3c(c2)OCCO3)n1	none
O=C1c2cccc3c(N4CCCCC4)ccc(c23)C(=O)N1CCO	MEX-5 binding -26
COc1ccc(C2CC(c3ccccc3)n3nc(NC(=O)c4cccs4)nc3N2)cc1 (stereo unspecified)	EBV gp42 inh 69
COc1ccc(N2C(=O)C(Cl)=C(Nc3ccccc3OC)C2=O)cc1	none
COc1ccc(C(=O)N/C(=C\c2ccccc2)C(=O)NCc2cccnc2)cc1	none (no result: EBV gp42 inh)
C=CCN1C(=O)c2cccc3c(N4CCCCC4)ccc(c23)C1=O	MEX-5 binding inconclusive
CN(Cc1ccccc1)c1ccc(C(CC(N)=O)NC(=O)c2ccccc2)cc1[N+](=O)[O-] (stereo unspecified)	none (no result: EBV gp42 inh)
CC1=C(C(=O)Nc2ccccc2C)C(c2ccc(C)o2)n2c(s/c(=C/c3ccccc3)c2=O)=N1 (stereo unspecified)	core dimer inh 47.7
Cc1noc(/C=C/c2ccc(-c3ccccc3Cl)o2)c1[N+](=O)[O-]	EBV gp42 inh 130
CC(=O)Nc1ccc(/C=C2\Sc3ccccc3C2=O)cc1	none
CC(=O)Nc1nc(C)c(-c2csc(Nc3cccc([N+](=O)[O-])c3)n2)s1	EBV gp42 inh 63
CN1CCN(CCc2nc3cc(NC(=O)COc4ccc([N+](=O)[O-])cc4)ccc3n2C)CC1	none (no result: EBV gp42 inh)
CN(C)c1ccc(/C=C(\C#N)C(=O)Nc2nc3c(s2)CCN(Cc2ccccc2)C3)cc1	EBV gp42 inh 105.7
Cc1cccc(NC(=O)N2CCCCCC2)c1	none (no result: EBV gp42 inh)
Cc1ccc(C)c(C2C(=O)c3ccccc3C2=O)c1	none (no result: EBV gp42 inh)
CC(=O)Nc1ccc(N2C(=O)c3cccc4c(O)ccc(c34)C2=O)cc1	none (no result: EBV gp42 inh)
COc1cccc(/C=N/NC(=O)c2nc(-c3ccccc3)cc(-c3ccccc3)n2)c1	core dimer inh 50
CC(C)c1ccc(-c2c(C#N)c(N)nc(SCC(=O)N3CCCCC3)c2C#N)cc1	core dimer inh 47
COc1ccc2c(C=Nc3c(C)n(C)n(-c4ccccc4)c3=O)c(O)n(Cc3ccco3)c(=O)c2c1	EBV gp42 inh 78
CCOn1c(=O)c(-c2cc3ccccc3o2)[n+]([O-])c2ccccc21	MEX-5 binding -43
